We go through two compounds from ChEMBL document CHEMBL1145384, “Novel C-6 fluorinated acyclic side chain pyrimidine derivatives: synthesis, (1)H and (13)C NMR conformational studies, and antiviral and cytostatic evaluations” (J Med Chem, 2007).

Data set [1] relates to Human betaherpesvirus 5. As to the kind of experiment: Antiviral activity against human cytomegalovirus AD169 in HEL cells assessed as reduction of plaque formation after 7 days. The class given is functional, organism-based. The note with it: Human betaherpesvirus 5, AD169, HEL, 168 h. In outline:
(§1)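 Confluent HEL fibroblasts infected with HCMV (Davis or AD-169) at 100 PFU per well; after 2 h adsorption, residual virus removed and medium with serial compound concentrations added (duplicate wells). Incubated 7 days; EC50 taken as concentration reducing plaque formation by 50%.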

Data set [2] has as its system Human betaherpesvirus 5. The data set can be described thus: Antiviral activity against human cytomegalovirus Davis in HEL cells assessed as reduction of plaque formation after 7days. The following applies: Human betaherpesvirus 5, Davis, 168 h. The class given is functional, organism-based. In outline:
as §1

Data set [3] has as its system Human alphaherpesvirus 3. As to the kind of experiment: Antiviral activity against thymidine kinase expressing Varicella-Zoster virus OKA assessed as reduction of plaque formation. It is filed as functional, organism-based. The following applies: Human alphaherpesvirus 3, OKA.
Data set [4] has as its system Human alphaherpesvirus 3. The data set can be described thus: Antiviral activity against thymidine kinase deficient Varicella-Zoster virus 07/1 assessed as reduction of plaque formation. It is filed as functional, organism-based. The note with it: Human alphaherpesvirus 3, 07/1. In outline: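 Plaque reduction assay in HEL cells against TK+ (OKA) and TK- (07/1) VZV strains; virus input 100 PFU; EC50 as concentration giving 50% plaque reduction.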

Data set [5] is described as follows: Cytotoxicity against HEL cells assessed as cell morphology after 7 days. It is filed as cell-based. The note with it: human. In outline: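 Uninfected confluent HEL cultures exposed to compounds; MCC recorded as lowest concentration producing a microscopically detectable alteration of normal cell morphology at day 7.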
The nature of data set [6]: Cytotoxicity against HEL cells assessed as cell growth after 7 days. It is filed as cell-based. The note with it: human.
The next data set relates to Human respirovirus 3. The data set can be described thus: Antiviral activity against parainfluenza 3 virus in Vero cells assessed as reduction of virus plaque formation after 7 days. It is filed as functional, organism-based. The following applies: Human respirovirus 3, Vero, 168 h.
The subject of data set [7] is Mammalian orthoreovirus 1. As to the kind of experiment: Antiviral activity against reovirus1 virus in Vero cells assessed as reduction of virus plaque formation after 7 days. The class given is functional, organism-based. The following applies: Mammalian orthoreovirus 1, Vero, 168 h.
A further data set concerns Sindbis virus. As to the kind of experiment: Antiviral activity against sindbis virus in Vero cells assessed as reduction of virus plaque formation after 7 days. The class given is functional, organism-based. The note with it: 168 h.
For a further data set, the system named is Punta Toro virus. As to the kind of experiment: Antiviral activity against Punta Toro virus in Vero cells assessed as reduction of virus plaque formation after 7 days. The following applies: 168 h. The class given is functional, organism-based.
Another data set deals with Coxsackievirus B4. The data set can be described thus: Antiviral activity against coxsackie B4 virus in HeLa cells assessed as reduction of virus plaque formation after 7 days. The class given is functional, organism-based. The note with it: Enterovirus B, 168 h.
For the next data set, the system named is HEp-2. The data set can be described thus: Growth inhibition of Hep2 cells after 72 hrs by MTT assay. The class given is functional, cell-based. The note with it: Homo sapiens, HEp-2, 72 h. Summed up: (§2)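 Tumor lines grown as monolayers in DMEM with 10% FBS, 2 mM L-glutamine and penicillin. Freshly diluted compounds added, solvent tested at matching concentrations; after 72 h growth measured by MTT. IC50 obtained by linear regression of concentrations bracketing 50% growth; mean of three separate experiments.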

The next data set has as its system HeLa. As to the kind of experiment: Growth inhibition of HeLa cells after 72 hrs by MTT assay. The class given is functional, cell-based. The note with it: Homo sapiens. In outline: as §2
For a further data set, the system named is MIA PaCa-2. The data set can be described thus: Growth inhibition of MiaPaCa2 cells after 72 hrs by MTT assay. It is filed as functional, cell-based. The note with it: Homo sapiens, MIA PaCa-2, 72 h. Summed up:
as §2

The subject of the next data set is SW-620. The data set can be described thus: Growth inhibition of SW620 cells after 72 hrs by MTT assay. It is filed as functional, cell-based. The note with it: Homo sapiens, SW-620, 72 h. Summed up: as §2
In the next data set the test system is MCF7. The data set can be described thus: Growth inhibition of MCF7 cells after 72 hrs by MTT assay. It is filed as functional, cell-based. The following applies: Homo sapiens, MCF7, 72 h. In outline: as §2
The subject of another data set is L1210. The data set can be described thus: Growth inhibition of mouse L1210 cells after 72 hrs by MTT assay. The following applies: L1210, 72 h. The class given is functional, cell-based.
A short description of data set [8]: Growth inhibition of human Molt4/C8 cells after 72 hrs by MTT assay. It is filed as functional, cell-based. The note with it: MOLT-4, 72 h.
Another data set deals with CCRF-CEM. The data set can be described thus: Growth inhibition of human CEM cells after 72 hrs by MTT assay. It is filed as functional, cell-based.
The next data set concerns WI-38. The data set can be described thus: Growth inhibition of human WI38 fibroblasts at 0.1 uM after 72 hrs by MTT assay. The class given is functional, cell-based.

pEC50, pIC50: −log10 of the molar value. The source made the active and inactive calls. The calls are words filed in the database; no cut-off is given here.

With `COc1nc(CBr)c(Br)c(OC)n1`, the pEC50 with Human betaherpesvirus 5 [1] was < 4.00; in the data set with Human betaherpesvirus 5 [2], < 4.00; in the data set with Human alphaherpesvirus 3 [3], < 4.00; in the data set with Human alphaherpesvirus 3 [4], < 4.00; with Human respirovirus 3 it was < 5.10; in [7], < 5.10. Moreover, the negative-log EC50 (pEC50) was < 5.10 with Sindbis virus, < 5.10 with Punta Toro virus and < 4.40 in the data set on Coxsackievirus B4. Moreover, the MCC at 168 h in data set [5] was > 100 µM. In addition, the CC50 at 168 h in [6] was 38.7 µM. Further, the pIC50 was 5.15 with HEp-2; 4.74 with HeLa; 5.70 in the data set with MIA PaCa-2; 6.00 in the data set with SW-620; 5.10 with MCF7; 4.42 with L1210. The pIC50 is 4.01 in data set [8] and 4.55 with CCRF-CEM. Also, the outcome in the data set with WI-38 was inactive.
Consider `CC(=O)OC(C)(Cc1cc(O)nc(O)n1)Cc1ccccc1F` (centres undefined), for which the pEC50 is < 4.00 with Human betaherpesvirus 5 [1]; < 4.00 with Human betaherpesvirus 5 [2]; < 4.00 with Human alphaherpesvirus 3 [3]; < 4.00 in the data set on Human alphaherpesvirus 3 [4]; < 3.91 in the data set with Human respirovirus 3; < 3.91 in [7]. In addition, the pEC50 in the data set on Sindbis virus is < 3.91; in the data set on Punta Toro virus, < 3.91; with Coxsackievirus B4 it was < 3.70. Moreover, in data set [5], the MCC at 168 h was > 100 µM. Further, the 50% cytotoxic concentration (CC50) at 168 h in [6] is > 100 µM. The pIC50 in the data set with HEp-2, in the data set with HeLa, in the data set on MIA PaCa-2, with SW-620, with MCF7 and with L1210 was < 3.70 throughout. Moreover, the pIC50 (in data set [8]; in the data set on CCRF-CEM) was < 3.70 each time.
